From ChEMBL document CHEMBL2157936, “Structure-activity relationships for side chain oxysterol agonists of the hedgehog signaling pathway” (ACS Med Chem Lett, 2012)
Active and inactive are the calls of the source. The calls are words filed in the database; no cut-off is given here.

What was measured:
[1] = Agonist activity at Hh receptor in mouse C3H10T1/2 cells assessed as fold increase in Gli1 expression at 5 uM by RT-PCR analysis relative to control; type: functional, C3H 10T1/2
[2] = Agonist activity at LXR in mouse C3H10T1/2 cells assessed as fold increase in ABCA1 expression at 5 uM by RT-PCR analysis relative to control; type: functional, C3H 10T1/2
[3] = Selectivity ratio of agonist activity at Hh receptor over agonist activity at LXR in mouse C3H10T1/2 cells; type: functional, C3H 10T1/2
[4] = (§1) Agonist activity at Hh receptor in mouse C3H10T1/2 cells assessed as increase in Gli1 expression by RT-PCR analysis; type: functional, cell-based; details: C3H 10T1/2
How it was run: (§2)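 Dose-response in C3H10T1/2 and M2-10B4 cells. Read-out: mRNA of GLI1, PTCH (Hh) or ABCA1 (LXR), expressed relative to the DMSO control. EC50 values were derived from these curves.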

C3H 10T1/2 [5] = test: as §1; type: functional, cell-based; how it was run: as §2
[6] = (§3) Agonist activity at Hh receptor in mouse M210B4 cells assessed as increase in Gli1 expression by RT-PCR analysis; type: functional, cell-based; how it was run: as §2
M210B4 [7] = test: as §3; type: functional, cell-based; how it was run: as §2
[8] = (§4) Agonist activity at Hh receptor in mouse C3H10T1/2 cells assessed as increase in Ptch expression by RT-PCR analysis; type: functional, cell-based; details: C3H 10T1/2; how it was run: as §2
C3H 10T1/2 [9] = test: as §4; type: functional, cell-based; how it was run: as §2
[10] = (§5) Agonist activity at Hh receptor in mouse M210B4 cells assessed as increase in Ptch expression by RT-PCR analysis; type: functional, cell-based; how it was run: as §2
M210B4 [11] = test: as §5; type: functional, cell-based; how it was run: as §2
[12] = Agonist activity at LXR in mouse C3H10T1/2 cells assessed as increase in ABCA1 expression by RT-PCR analysis; type: functional, cell-based; details: C3H 10T1/2; how it was run: as §2
[13] = Agonist activity at LXR in mouse M210B4 cells assessed as increase in ABCA1 expression by RT-PCR analysis; type: functional, cell-based; how it was run: as §2
C3H 10T1/2 [14] = test: Selectivity ratio of EC50 for LXR to EC50 for Hh receptor in mouse C3H10T1/2 cells; type: cell-based
M210B4 [15] = test: Selectivity ratio of EC50 for LXR to EC50 for Hh receptor in mouse M210B4 cells; type: cell-based
M210B4 [16] = test: Agonist activity at Hh receptor in mouse M210B4 cells assessed as upregulation of Gli1 at 5 uM after 24 hrs by RT-PCR analysis relative to control; type: functional, cell-based
How it was run: (§6)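 Read-out: GLI1 or PTCH mRNA in M2-10B4 cells. Cells were pretreated for 2 h with cyclopamine (5 μM), or left without it, then given OHC (5 μM). mRNA was measured after 24 h of incubation and expressed as fold induction over the DMSO control, set at 1. Data come from a representative experiment run in triplicate.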

M210B4 [17] = test: Agonist activity at Hh receptor in mouse M210B4 cells assessed as upregulation of Ptch at 5 uM after 24 hrs by RT-PCR analysis relative to control; type: functional, cell-based; how it was run: as §6
M210B4 [18] = test: Agonist activity at Hh receptor in mouse M210B4 cells assessed as upregulation of Gli1 at 5 uM after 24 hrs by RT-PCR analysis in presence of cyclopamine relative to control; type: functional, cell-based; how it was run: as §6
M210B4 [19] = test: Agonist activity at Hh receptor in mouse M210B4 cells assessed as upregulation of Ptch at 5 uM after 24 hrs by RT-PCR analysis in presence of cyclopamine relative to control; type: functional, cell-based; how it was run: as §6
M210B4 [20] = test: Induction of Hh receptor-mediated osteogenesis in mouse M210B4 cells assessed as fold increase in Osx expression at 5 uM after 24 hrs by RT-PCR analysis relative to control; type: cell-based
How it was run: (§7)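 M2-10B4 cells received OHC (5 μM), or the 20(S)-/22(S)-OHC pair (5 μM each). Osterix and alkaline phosphatase mRNA were measured at time points of 24, 48 and 96 h. Expression is relative to the DMSO control. Data come from a representative experiment run in triplicate.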

M210B4 [21] = test: Induction of Hh receptor-mediated osteogenesis in mouse M210B4 cells assessed as fold increase in Osx expression at 5 uM after 48 hrs by RT-PCR analysis relative to control; type: cell-based; how it was run: as §7
M210B4 [22] = test: Induction of Hh receptor-mediated osteogenesis in mouse M210B4 cells assessed as fold increase in Osx expression at 5 uM up to 96 hrs by RT-PCR analysis relative to control; type: cell-based; how it was run: as §7
M210B4 [23] = test: Induction of Hh receptor-mediated osteoblast formation in mouse M210B4 cells assessed as increase in ALP expression at 5 uM after 24 hrs by RT-PCR analysis relative to control; type: cell-based; how it was run: as §7
M210B4 [24] = test: Induction of Hh receptor-mediated osteoblast formation in mouse M210B4 cells assessed as increase in ALP expression at 5 uM after 48 hrs by RT-PCR analysis relative to control; type: cell-based; how it was run: as §7
M210B4 [25] = test: Induction of Hh receptor-mediated osteoblast formation in mouse M210B4 cells assessed as increase in ALP expression at 5 uM up to 96 hrs by RT-PCR analysis relative to control; type: cell-based; how it was run: as §7
M210B4 [26] = test: Ratio of EC50 for Hh receptor in mouse M210B4 cells to EC50 for Hh receptor in mouse C3H10T1/2 cells; type: cell-based

## CC(C)(O)CC[C@](C)(O)[C@H]1CC[C@H]2[C@@H]3CC=C4C[C@@H](O)CC[C@]4(C)[C@H]3CC[C@@]21C
[1]
  fold change (FC): 18.1
[2]
  fold change (FC): 10.3
[3]
  Selectivity ratio: 1.8

## CC(C)CCC[C@](C)(O)[C@H]1CC[C@H]2[C@@H]3CC=C4C[C@@H](O)CC[C@]4(C)[C@H]3CC[C@@]21C
[1]
  fold change (FC): 91.8
[2]
  fold change (FC): 13.4
[3]
  Selectivity ratio: 6.8

## CC(C)CC[C@@H](O)[C@@H](C)[C@H]1CC[C@H]2[C@@H]3CC=C4C[C@@H](O)CC[C@]4(C)[C@H]3CC[C@]12C [22(R)-HYDROXYCHOLESTEROL]
[1]
  fold change (FC): 4.7
[2]
  fold change (FC): 24.1

## CC(C)(O)CCC[C@](C)(O)[C@H]1CC[C@H]2[C@@H]3CC=C4C[C@@H](O)CC[C@]4(C)[C@H]3CC[C@@]21C
[1]
  fold change (FC): 107.8
[2]
  fold change (FC): 26.3
[3]
  Selectivity ratio: 4.1

## CC(C)C[C@@H](O)C[C@@H](C)[C@H]1CC[C@H]2[C@@H]3CC=C4C[C@@H](O)CC[C@]4(C)[C@H]3CC[C@]12C
[1]
  fold change (FC): 87.1
[2]
  fold change (FC): 4.9
[3]
  Selectivity ratio: 17.8
[4]
  EC50: 540 nM
C3H 10T1/2 [5]
  Activity: Dose-dependent effect
[6]
  EC50: 570 nM
M210B4 [7]
  Activity: Dose-dependent effect
[8]
  EC50: 650 nM
C3H 10T1/2 [9]
  Activity: Dose-dependent effect
[10]
  EC50: 580 nM
M210B4 [11]
  Activity: Dose-dependent effect
[12]
  EC50: 1530 nM
[13]
  EC50: 1540 nM
C3H 10T1/2 [14]
  Ratio EC50: 3
M210B4 [15]
  Ratio EC50: 3
M210B4 [16]
  Activity: Active
M210B4 [17]
  Activity: Active
M210B4 [18]
  Activity: inactive
M210B4 [19]
  Activity: inactive
M210B4 [20]
  fold change (FC): 5
M210B4 [21]
  fold change (FC): > 30
M210B4 [22]
  Activity: Active
M210B4 [23]
  Activity: Active
M210B4 [24]
  Activity: Active
M210B4 [25]
  Activity: Active
M210B4 [26]
  Ratio EC50: 1.06

## CC(C)CCC[C@@H](C)[C@H]1CC[C@H]2[C@@H]3[C@@H](O)C=C4C[C@@H](O)CC[C@]4(C)[C@H]3CC[C@]12C
[1]
  fold change (FC): 1.6
[2]
  fold change (FC): 0.6
[3]
  Selectivity ratio: 2.6

## CC(C)CC[C@H](O)[C@@H](C)[C@H]1CC[C@H]2[C@@H]3CC=C4C[C@@H](O)CC[C@]4(C)[C@H]3CC[C@]12C
[1]
  fold change (FC): 52.5
[2]
  fold change (FC): 2.3
[3]
  Selectivity ratio: 22.8

## CC(C)C[C@H](O)C[C@@H](C)[C@H]1CC[C@H]2[C@@H]3CC=C4C[C@@H](O)CC[C@]4(C)[C@H]3CC[C@]12C
[1]
  fold change (FC): 32.4
[2]
  fold change (FC): 3.6
[3]
  Selectivity ratio: 9

## C[C@@H]([C@H]1CC[C@H]2[C@@H]3CC=C4C[C@@H](O)CC[C@]4(C)[C@H]3CC[C@]12C)[C@@H](O)CCC(C)(C)O
[1]
  fold change (FC): 9.9
[2]
  fold change (FC): 2.9
[3]
  Selectivity ratio: 3.4

## C[C@H](CCO)[C@H]1CC[C@H]2[C@@H]3CC=C4C[C@@H](O)CC[C@]4(C)[C@H]3CC[C@]12C
[1]
  fold change (FC): 4.1
[2]
  fold change (FC): 0.4
[3]
  Selectivity ratio: 10.4

## C[C@H](C(=O)CCC(C)(C)O)[C@H]1CC[C@H]2[C@@H]3CC=C4C[C@@H](O)CC[C@]4(C)[C@H]3CC[C@]12C
[1]
  fold change (FC): 6
[2]
  fold change (FC): 21.7

## C[C@H](C(O)CCC(C)(C)O)[C@H]1CC[C@H]2[C@@H]3CC=C4C[C@@H](O)CC[C@]4(C)[C@H]3CC[C@]12C (mixture of isomers)
[1]
  fold change (FC): 1
[2]
  fold change (FC): 0.9

## C[C@H](CCCC(C)(C)O)[C@H]1CC[C@H]2[C@@H]3CC=C4C[C@@H](O)CC[C@]4(C)[C@H]3CC[C@]12C
[1]
  fold change (FC): 69.9
[2]
  fold change (FC): 9.8
[3]
  Selectivity ratio: 7.1
